Experiment [1] in a line: Effective concentration of compound for half-maximal response in hydroosmotic toad bladder assay. In kind it is functional. The note with it: Amphibia; read-out: ED50 (the source's name). In a few lines:
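Toad hemibladders filled with Ringer's fluid diluted to half-strength with distilled water. Net osmotic water flux across the bladder wall measured gravimetrically by the Bentley method. ED-50 taken as the concentration giving a half-maximal water flow response.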

Experiment [2] has as its system Rattus norvegicus. As to the kind of experiment: Pressor activity of compound was assayed on urethane-anesthetized, phenoxybenzamine-treated rats. In kind it is functional. Set-up: unit not given here.
The species entered for experiment [3] is Rattus norvegicus. As to the kind of experiment: Antidiuretic activity of compound was assayed on water-loaded rats. It counts as functional, Urine.

Where a SMILES comes first, the peptide text is derived from it. Bridges are numbered along the chain shown (N, C = ends). [ ]: non-standard residue; d: D form. The star is where a group is joined. Biotin = O=C1N[C@H]2[C@H](CS[C@H]2CCCCC(=O)*)N1; Phe(4-NH2) = Nc1ccc(C[C@H](N)C(=O)O)cc1; Mpa = O=C(O)CCS

As for `CC[C@H](C)[C@@H]1NC(=O)[C@H](Cc2ccccc2)NC(=O)[C@@H](N)CSSC[C@@H](C(=O)N2CCC[C@H]2C(=O)N[C@@H](CCCN=C(N)N)C(=O)N[C@@H](Cc2ccc(O)cc2)C(N)=O)NC(=O)[C@H](CC(N)=O)NC(=O)[C@H](CCC(N)=O)NC1=O` (HELM PEPTIDE1{C.F.I.Q.N.C.P.R.Y.[am]}$PEPTIDE1,PEPTIDE1,1:R3-6:R3$$$V2.0), in experiment [1], the EC50 came out at 2.1 nM. Besides, the Pressor activity in experiment [2] is recorded as 0. Also, the Antidiuretic activity in experiment [3] is 2.8 U/mg.

For the molecule `CC[C@H](C)[C@@H]1NC(=O)[C@H](Cc2ccccc2)NC(=O)[C@@H](N)CSSC[C@@H](C(=O)N2CCC[C@H]2C(=O)N[C@@H](CCCN=C(N)N)C(=O)N[C@@H](Cc2ccc(O)c(I)c2)C(N)=O)NC(=O)[C@H](CC(N)=O)NC(=O)[C@H](CCC(N)=O)NC1=O` (HELM PEPTIDE1{C.F.I.Q.N.C.P.R.[O=C([C@H](Cc1ccc(O)c(I)c1)N[*:1])[*:2]].[am]}$PEPTIDE1,PEPTIDE1,1:R3-6:R3$$$V2.0), the EC50 in experiment [1] was determined as 2.5 nM. Moreover, in experiment [3], the Antidiuretic activity turned out to be 0.41 U/mg.

On to `CC[C@H](C)[C@@H]1NC(=O)[C@H](Cc2ccc(O)cc2)NC(=O)[C@@H](N)CSSC[C@@H](C(=O)N2CCC[C@H]2C(=O)N[C@@H](CCCN=C(N)N)C(=O)N[C@@H](Cc2ccc(O)cc2)C(N)=O)NC(=O)[C@H](CC(N)=O)NC(=O)[C@H](CCC(N)=O)NC1=O` (HELM PEPTIDE1{C.Y.I.Q.N.C.P.R.Y.[am]}$PEPTIDE1,PEPTIDE1,1:R3-6:R3$$$V2.0), for which the EC50 in experiment [1] turned out to be 0.49 nM. Also, in experiment [2], the Pressor activity is reported as 0. The Antidiuretic activity in experiment [3] came to 25 U/mg.

As to `CC[C@H](C)[C@@H]1NC(=O)[C@H](Cc2ccc(O)cc2)NC(=O)CCSSC[C@@H](C(=O)N2CCC[C@H]2C(=O)N[C@@H](CCCN=C(N)N)C(=O)N[C@@H](Cc2ccc(N)cc2)C(N)=O)NC(=O)[C@H](CC(N)=O)NC(=O)[C@H](CCC(N)=O)NC1=O` (HELM PEPTIDE1{[O=C(CCS[*:3])[*:2]].Y.I.Q.N.C.P.R.[Nc1ccc(C[C@H](N[*:1])C(=O)[*:2])cc1].[am]}$PEPTIDE1,PEPTIDE1,1:R3-6:R3$$$V2.0), the EC50 in experiment [1] is 0.13 nM. The Pressor activity in experiment [2] stood at 0. This molecule had an Antidiuretic activity in experiment [3] of 66 U/mg.

Turning to `CC[C@H](C)[C@@H]1NC(=O)[C@H](Cc2ccc(O)cc2)NC(=O)CCSSC[C@@H](C(=O)N2CCC[C@H]2C(=O)N[C@@H](CCCN=C(N)N)C(=O)N[C@@H](Cc2ccc(N=[N+]=[N-])cc2)C(N)=O)NC(=O)[C@H](CC(N)=O)NC(=O)[C@H](CCC(N)=O)NC1=O` (HELM PEPTIDE1{[O=C(CCS[*:3])[*:2]].Y.I.Q.N.C.P.R.[[N-]=[N+]=Nc1ccc(C[C@H](N[*:1])C(=O)[*:2])cc1].[am]}$PEPTIDE1,PEPTIDE1,1:R3-6:R3$$$V2.0), in experiment [1], the EC50 came out at 0.09 nM. In addition, the Antidiuretic activity in experiment [3] was 40 U/mg.

In the case of `CC[C@H](C)[C@@H]1NC(=O)[C@H](Cc2ccc(O)cc2)NC(=O)CCSSC[C@@H](C(=O)N2CCC[C@H]2C(=O)N[C@@H](CCCN=C(N)N)C(=O)N[C@@H](Cc2ccc(NC(=O)CCCC[C@@H]3SC[C@@H]4NC(=O)N[C@@H]43)cc2)C(N)=O)NC(=O)[C@H](CC(N)=O)NC(=O)[C@H](CCC(N)=O)NC1=O` ([Mpa]YIQNCPR[Phe(4-NH2)](Biotin)-NH2; disulfide 1-6), the EC50 in experiment [1] is 12 nM. Besides, the Antidiuretic activity in experiment [3] was 23 U/mg.

As for `CC[C@H](C)[C@@H]1NC(=O)[C@H](Cc2ccc(O)cc2)NC(=O)[C@@H](N)CSSC[C@@H](C(=O)N2CCC[C@H]2C(=O)N[C@@H](CCCN=C(N)N)C(=O)NCC(N)=O)NC(=O)[C@H](CC(N)=O)NC(=O)[C@H](CCC(N)=O)NC1=O` [VASOTOCIN] (HELM PEPTIDE1{C.Y.I.Q.N.C.P.R.G.[am]}$PEPTIDE1,PEPTIDE1,1:R3-6:R3$$$V2.0), the EC50 in experiment [1] stood at 0.022 nM. This molecule also showed a Pressor activity in experiment [2] of 160. The molecule also came in with an Antidiuretic activity in experiment [3] of 231 U/mg.

These data come from ChEMBL document CHEMBL1124363, “Photoaffinity, biotinyl, and iodo analogues as probes for vasotocin receptors” (1989).
